Source: ChEMBL document CHEMBL5376013, “Design, synthesis and biological evaluation of novel morpholinopyrimidine-5-carbonitrile derivatives as dual PI3K/mTOR inhibitors” (RSC Med Chem, 2024)

Tests used:
Type in all cases: functional
Conditions in all cases: read-out: GI
HL-60 = assay: Antitumor activity against human HL-60 cells assessed as growth inhibition at 10 uM relative to control
In short: (§1)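 After drug addition, plates were incubated 48 h at 37 °C under 5% CO2. Adherent cells were fixed with cold TCA (10% final, 60 min, 4 °C) and suspension cells with 16% final TCA. Staining used 0.4% SRB in 1% acetic acid, solubilized in 10 mM trizma, read at A515. Percent growth was calculated from time-zero, control and treated absorbances.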

K562 = assay: Antitumor activity against human K562 cells assessed as growth inhibition at 10 uM relative to control; in short: as §1
MOLT-4 = assay: Antitumor activity against human MOLT-4 cells assessed as growth inhibition at 10 uM relative to control; in short: as §1
SR = assay: Antitumor activity against human SR cells assessed as growth inhibition at 10 uM relative to control
In short: (§2)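 Drug exposure 48 h at 37 °C, 5% CO2. Adherent cells fixed with cold TCA (10% final), suspension cells with TCA (16% final). Stained with 0.4% SRB in 1% acetic acid, dissolved in 10 mM Tris, A515. Growth relative to time-zero and untreated control.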

A549 = assay: Antitumor activity against human A549 cells assessed as growth inhibition at 10 uM relative to control; in short: as §1
EKVX = assay: Antitumor activity against human EKVX cells assessed as growth inhibition at 10 uM relative to control; in short: as §1
HOP-62 = assay: Antitumor activity against human HOP-62 cells assessed as growth inhibition at 10 uM relative to control; in short: as §1
HOP-92 = assay: Antitumor activity against human HOP-92 cells assessed as growth inhibition at 10 uM relative to control; in short: as §1
NCI-H226 = assay: Antitumor activity against human NCI-H226 cells assessed as growth inhibition at 10 uM relative to control; in short: as §1
NCI-H23 = assay: Antitumor activity against human NCI-H23 cells assessed as growth inhibition at 10 uM relative to control; in short: as §1
NCI-H322M = assay: Antitumor activity against human NCI-H322M cells assessed as growth inhibition at 10 uM relative to control; in short: as §1
NCI-H522 = assay: Antitumor activity against human NCI-H522 cells assessed as growth inhibition at 10 uM relative to control; in short: as §1
COLO 205 = assay: Antitumor activity against human COLO 205 cells assessed as growth inhibition at 10 uM relative to control; in short: as §1
HCC 2998 = assay: Antitumor activity against human HCC 2998 cells assessed as growth inhibition at 10 uM relative to control; in short: as §1
HCT-116 = assay: Antitumor activity against human HCT-116 cells assessed as growth inhibition at 10 uM relative to control; in short: as §1
HCT-15 = assay: Antitumor activity against human HCT-15 cells assessed as growth inhibition at 10 uM relative to control; in short: as §1
SF-268 = assay: Antitumor activity against human SF-268 cells assessed as growth inhibition at 10 uM relative to control; in short: as §1
SF-295 = assay: Antitumor activity against human SF-295 cells assessed as growth inhibition at 10 uM relative to control; in short: as §1
SF-539 = assay: Antitumor activity against human SF-539 cells assessed as growth inhibition at 10 uM relative to control; in short: as §1
SNB-19 = assay: Antitumor activity against human SNB-19 cells assessed as growth inhibition at 10 uM relative to control; in short: as §2
SNB-75 = assay: Antitumor activity against human SNB-75 cells assessed as growth inhibition at 10 uM relative to control; in short: as §2
U-251 = assay: Antitumor activity against human U-251 cells assessed as growth inhibition at 10 uM relative to control; in short: as §2
LOX IMVI = assay: Antitumor activity against human LOX IMVI cells assessed as growth inhibition at 10 uM relative to control; in short: as §1
M14 = assay: Antitumor activity against human M14 cells assessed as growth inhibition at 10 uM relative to control; in short: as §1
MDA-MB-435 = assay: Antitumor activity against human MDA-MB-435 cells assessed as growth inhibition at 10 uM relative to control; in short: as §1
SK-MEL-2 = assay: Antitumor activity against human SK-MEL-2 cells assessed as growth inhibition at 10 uM relative to control; in short: as §1
SK-MEL-5 = assay: Antitumor activity against human SK-MEL-5 cells assessed as growth inhibition at 10 uM relative to control; in short: as §2
UACC-257 = assay: Antitumor activity against human UACC-257 cells assessed as growth inhibition at 10 uM relative to control; in short: as §2
IGROV-1 = assay: Antitumor activity against human IGROV-1 cells assessed as growth inhibition at 10 uM relative to control; in short: as §1
OVCAR-3 = assay: Antitumor activity against human OVCAR-3 cells assessed as growth inhibition at 10 uM relative to control; in short: as §1
OVCAR-4 = assay: Antitumor activity against human OVCAR-4 cells assessed as growth inhibition at 10 uM relative to control; in short: as §1
OVCAR-5 = assay: Antitumor activity against human OVCAR-5 cells assessed as growth inhibition at 10 uM relative to control; in short: as §1
OVCAR-8 = assay: Antitumor activity against human OVCAR-8 cells assessed as growth inhibition at 10 uM relative to control; in short: as §1
SK-OV-3 = assay: Antitumor activity against human SK-OV-3 cells assessed as growth inhibition at 10 uM relative to control; in short: as §2
786-0 = assay: Antitumor activity against human 786-0 cells assessed as growth inhibition at 10 uM relative to control; in short: as §1
A498 = assay: Antitumor activity against human A498 cells assessed as growth inhibition at 10 uM relative to control; in short: as §1
CAKI-1 = assay: Antitumor activity against human CAKI-1 cells assessed as growth inhibition at 10 uM relative to control; in short: as §1
RXF 393 = assay: Antitumor activity against human RXF 393 cells assessed as growth inhibition at 10 uM relative to control; in short: as §1
TK-10 = assay: Antitumor activity against human TK-10 cells assessed as growth inhibition at 10 uM relative to control; in short: as §2
UO-31 = assay: Antitumor activity against human UO-31 cells assessed as growth inhibition at 10 uM relative to control; in short: as §2
PC-3 = assay: Antitumor activity against human PC-3 cells assessed as growth inhibition at 10 uM relative to control; in short: as §1
DU-145 = assay: Antitumor activity against human DU-145 cells assessed as growth inhibition at 10 uM relative to control; in short: as §1
MCF7 = assay: Antitumor activity against human MCF7 cells assessed as growth inhibition at 10 uM relative to control; in short: as §1
MDA-MB-231 = assay: Antitumor activity against human MDA-MB-231 cells assessed as growth inhibition at 10 uM relative to control; in short: as §1
Hs-578T = assay: Antitumor activity against human Hs-578T cells assessed as growth inhibition at 10 uM relative to control; in short: as §1
BT-549 = assay: Antitumor activity against human BT-549 cells assessed as growth inhibition at 10 uM relative to control; in short: as §1

CC1=NN(c2nc(-c3ccc(Cl)cc3)c(C#N)c(N3CCOCC3)n2)C(=O)C1
inhibition of growth at 10 µM (HL-60): 18.2% | inhibition of growth at 10 µM (K562): < 1% | inhibition of growth at 10 µM (MOLT-4): < 1% | inhibition of growth at 10 µM (SR): < 1% | inhibition of growth at 10 µM (A549): < 1% | inhibition of growth at 10 µM (EKVX): 11.2% | inhibition of growth at 10 µM (HOP-62): 12.6% | inhibition of growth at 10 µM (HOP-92): 93.7% | inhibition of growth at 10 µM (NCI-H226): 10.2% | inhibition of growth at 10 µM (NCI-H23): 19.3% | inhibition of growth at 10 µM (NCI-H322M): < 1% | inhibition of growth at 10 µM (NCI-H522): 21.1% | inhibition of growth at 10 µM (COLO 205): < 1% | inhibition of growth at 10 µM (HCC 2998): < 1% | inhibition of growth at 10 µM (HCT-116): < 1% | inhibition of growth at 10 µM (HCT-15): 10.3% | inhibition of growth at 10 µM (SF-268): < 1% | inhibition of growth at 10 µM (SF-295): < 1% | inhibition of growth at 10 µM (SF-539): < 1% | inhibition of growth at 10 µM (SNB-19): < 1% | inhibition of growth at 10 µM (SNB-75): 43.5% | inhibition of growth at 10 µM (U-251): < 1% | inhibition of growth at 10 µM (LOX IMVI): 24.5% | inhibition of growth at 10 µM (M14): 10% | inhibition of growth at 10 µM (MDA-MB-435): 12.2% | inhibition of growth at 10 µM (SK-MEL-2): 12.9% | inhibition of growth at 10 µM (SK-MEL-5): < 1% | inhibition of growth at 10 µM (UACC-257): < 1% | inhibition of growth at 10 µM (IGROV-1): 19% | inhibition of growth at 10 µM (OVCAR-3): 49.8% | inhibition of growth at 10 µM (OVCAR-4): 48.5% | inhibition of growth at 10 µM (OVCAR-5): 15.2% | inhibition of growth at 10 µM (OVCAR-8): < 1% | inhibition of growth at 10 µM (SK-OV-3): 13.4% | inhibition of growth at 10 µM (786-0): 13.4% | inhibition of growth at 10 µM (A498): 42% | inhibition of growth at 10 µM (CAKI-1): 29.9% | inhibition of growth at 10 µM (RXF 393): 56.6% | inhibition of growth at 10 µM (TK-10): < 1% | inhibition of growth at 10 µM (UO-31): 28.1% | inhibition of growth at 10 µM (PC-3): < 1% | inhibition of growth at 10 µM (DU-145): < 1% | inhibition of growth at 10 µM (MCF7): 1% | inhibition of growth at 10 µM (MDA-MB-231): < 1% | inhibition of growth at 10 µM (Hs-578T): 45.4% | inhibition of growth at 10 µM (BT-549): 33.9%

CSc1nc(O)c(C#N)c(-c2ccc(Cl)cc2)n1
inhibition of growth at 10 µM (HL-60): < 1% | inhibition of growth at 10 µM (K562): < 1% | inhibition of growth at 10 µM (MOLT-4): < 1% | inhibition of growth at 10 µM (SR): < 1% | inhibition of growth at 10 µM (A549): < 1% | inhibition of growth at 10 µM (EKVX): < 1% | inhibition of growth at 10 µM (HOP-62): < 1% | inhibition of growth at 10 µM (HOP-92): 24.7% | inhibition of growth at 10 µM (NCI-H226): < 1% | inhibition of growth at 10 µM (NCI-H23): < 1% | inhibition of growth at 10 µM (NCI-H322M): < 1% | inhibition of growth at 10 µM (NCI-H522): < 1% | inhibition of growth at 10 µM (COLO 205): < 1% | inhibition of growth at 10 µM (HCC 2998): < 1% | inhibition of growth at 10 µM (HCT-116): < 1% | inhibition of growth at 10 µM (HCT-15): < 1% | inhibition of growth at 10 µM (SF-268): < 1% | inhibition of growth at 10 µM (SF-295): < 1% | inhibition of growth at 10 µM (SF-539): < 1% | inhibition of growth at 10 µM (SNB-19): < 1% | inhibition of growth at 10 µM (SNB-75): 11.3% | inhibition of growth at 10 µM (U-251): < 1% | inhibition of growth at 10 µM (LOX IMVI): < 1% | inhibition of growth at 10 µM (M14): < 1% | inhibition of growth at 10 µM (MDA-MB-435): < 1% | inhibition of growth at 10 µM (SK-MEL-2): < 1% | inhibition of growth at 10 µM (SK-MEL-5): < 1% | inhibition of growth at 10 µM (UACC-257): < 1% | inhibition of growth at 10 µM (IGROV-1): < 1% | inhibition of growth at 10 µM (OVCAR-3): < 1% | inhibition of growth at 10 µM (OVCAR-4): < 1% | inhibition of growth at 10 µM (OVCAR-5): < 1% | inhibition of growth at 10 µM (OVCAR-8): < 1% | inhibition of growth at 10 µM (SK-OV-3): < 1% | inhibition of growth at 10 µM (786-0): < 1% | inhibition of growth at 10 µM (A498): < 1% | inhibition of growth at 10 µM (CAKI-1): < 1% | inhibition of growth at 10 µM (RXF 393): < 1% | inhibition of growth at 10 µM (TK-10): < 1% | inhibition of growth at 10 µM (UO-31): < 1% | inhibition of growth at 10 µM (PC-3): < 1% | inhibition of growth at 10 µM (DU-145): < 1% | inhibition of growth at 10 µM (MCF7): 11% | inhibition of growth at 10 µM (MDA-MB-231): < 1% | inhibition of growth at 10 µM (Hs-578T): < 1% | inhibition of growth at 10 µM (BT-549): < 1%
